Test results as given in ChEMBL document CHEMBL4480436, “Lead optimization of selective tubulin inhibitors as anti-trypanosomal agents” (Bioorg Med Chem, 2019).

Key:
[1] = tested on: Trypanosoma brucei brucei; assay: Antiparasitic activity against Trypanosoma brucei brucei Lister 427 assessed as reduction in parasite viability after 48 hrs by MTS assay; type: functional, organism-based; conditions: Lister 427, 48 h
In short: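 Bloodstream-form Lister 427 grown in HMI-9 with 10% FBS, 37 °C, 7.5% CO2. 5000 cells/well exposed to graded concentrations with 0.1% DMSO for 48 h at 37 °C. MTS/PMS reagent then added, 3 h at 37 °C, formazan read at 490 nm. Quadruplicate data normalized and fitted to dose–response curves for IC50 (Mean ± S.D.).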

HEK293 = assay: Cytotoxicity against HEK293 cells after 48 hrs by MTT assay; type: cell-based; conditions: Homo sapiens, HEK293, 48 h
In short: (§1)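 Cells kept in RPMI1640 with 10% heat-inactivated FBS, 2 mM L-glutamine, 1 mM pyruvate, pen-strep, 37 °C, 5% CO2. 3000 cells/well seeded 24 h, then exposed to graded concentrations (DMSO ≤0.1% final) for 48 h. Then 0.5 mg/mL MTT 3 h at 37 °C, DMSO solubilization, absorbance 570 nm. Quadruplicate data fitted to dose–response curves for IC50.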

RAW264.7 = assay: Cytotoxicity against mouse RAW264.7 cells after 48 hrs by MTT assay; type: cell-based; conditions: RAW264.7, 48 h; in short: as §1
[2] = Selectivity index, ratio of IC50 for HEK293 cells to IC50 for Trypanosoma brucei brucei Lister 427; type: toxicity; conditions: human, read-out: Ratio IC50
In short: (§2)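 Ratio of mammalian MTT IC50 (48 h) to T. brucei MTS IC50 (48 h), both from quadruplicate dose–response fits.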

[3] = Selectivity index, ratio of IC50 for mouse RAW264.7 cells to IC50 for Trypanosoma brucei brucei Lister 427; type: toxicity; conditions: read-out: Ratio IC50; in short: as §2

| Compound | IC50 [1] | IC50 (HEK293) | IC50 (RAW264.7) | selectivity ratio [2] | selectivity ratio [3] |
| --- | --- | --- | --- | --- | --- |
| Cc1cc(NC(=O)c2ccc(Cl)cc2)ccc1NS(C)(=O)=O | > 62.5 µM | 50.3 µM | 69 µM | < 1 | < 2 |
| CCS(=O)(=O)Nc1ccc(NC(=O)c2ccc(C#N)cc2)cc1C | > 62.5 µM | > 250 µM | 109 µM |  | < 2 |
| CCS(=O)(=O)Nc1ccc(NC(=O)c2ccc(Cl)cc2)cc1F | > 62.5 µM | 53.4 µM | 152 µM | < 1 | < 3 |
| Cc1cc(NC(=O)c2ccc(C#N)cc2)ccc1NS(=O)(=O)C(F)(F)F | > 62.5 µM | > 250 µM | 135 µM |  | < 3 |
| COc1cc(NC(=O)c2ccc(C#N)cc2)ccc1NS(C)(=O)=O | > 62.5 µM | > 250 µM | > 250 µM |  |  |
| CCS(=O)(=O)Nc1ccc(NC(=O)c2ccc(C#N)cc2)cc1F | > 62.5 µM | 26.4 µM | 107 µM | < 1 | < 2 |
| CS(=O)(=O)Nc1ccc(NC(=O)c2ccc(Cl)cc2)cc1F | > 62.5 µM | 216 µM | 22.2 µM | < 4 | < 1 |
| COc1cc(NC(=O)c2ccc(Cl)c([N+](=O)[O-])c2)ccc1NS(C)(=O)=O | > 62.5 µM | 164 µM | > 250 µM | < 3 |  |
| CCS(=O)(=O)Nc1ccc(NC(=O)c2ccc(Cl)cc2)cc1C | > 62.5 µM | 125 µM | 68.7 µM | < 3 | < 2 |
| CS(=O)(=O)Nc1ccc(NC(=O)c2ccc(C#N)cc2)cc1F | > 62.5 µM | > 250 µM | > 250 µM |  |  |
| CCS(=O)(=O)Nc1ccc(NC(=O)c2ccc(C#N)cc2)cc1OC | > 62.5 µM | > 250 µM | 66.4 µM |  | < 2 |
| COc1cc(NC(=O)c2cc(C(F)(F)F)cc(C(F)(F)F)c2)ccc1NS(=O)(=O)C(F)(F)F | > 62.5 µM | > 250 µM | > 250 µM |  |  |
| CS(=O)(=O)Nc1ccc(NC(=O)c2cccc(C(F)(F)F)c2)cc1Cl | > 62.5 µM | > 250 µM | > 250 µM |  |  |
| COc1cc(NC(=O)c2ccc(Cl)cc2)ccc1NS(C)(=O)=O | > 62.5 µM | > 250 µM | 70 µM |  | < 2 |
| COc1cc(NC(=O)c2cc(C(F)(F)F)cc(C(F)(F)F)c2)ccc1NS(C)(=O)=O | > 62.5 µM | 42 µM | > 250 µM | < 1 |  |
| COc1cc(NC(=O)c2cccc(C(F)(F)F)c2)ccc1NS(C)(=O)=O | > 62.5 µM | > 250 µM | 84.8 µM |  | < 2 |
| Cc1cc(NC(=O)c2ccc(Cl)c([N+](=O)[O-])c2)ccc1NS(=O)(=O)C(F)(F)F | > 62.5 µM | > 250 µM | 89.8 µM |  | < 2 |
| CCS(=O)(=O)Nc1ccc(NC(=O)c2ccc(Cl)cc2)cc1OC | > 62.5 µM | > 250 µM | 60.1 µM |  | < 1 |
| CS(=O)(=O)Nc1ccc(NC(=O)c2ccc(C#N)cc2)cc1Cl | > 62.5 µM | > 250 µM | > 250 µM |  |  |

Second part, led by results:

| IC50 [1] | Compound | IC50 (HEK293) | IC50 (RAW264.7) | selectivity ratio [2] | selectivity ratio [3] |
| --- | --- | --- | --- | --- | --- |
| 1.73 µM | CCS(=O)(=O)Nc1ccc(NC(=O)c2cc(C(F)(F)F)cc(C(F)(F)F)c2)cc1Cl | 32.2 µM | 64.1 µM | 19 | 37 |
| > 62.5 µM | CS(=O)(=O)Nc1ccc(NC(=O)c2cccc(C(F)(F)F)c2)cc1F | > 250 µM | 32.3 µM |  | < 1 |
| 7.81 µM | CCS(=O)(=O)Nc1ccc(NC(=O)c2cccc(C(F)(F)F)c2)cc1Cl | 159 µM | 62.4 µM | 20 | 8 |
| 23.7 µM | CS(=O)(=O)Nc1ccc(NC(=O)c2cc(C(F)(F)F)cc(C(F)(F)F)c2)cc1F | > 250 µM | 125 µM | > 11 | 5 |
| 47.4 µM | O=C(Nc1ccc(NS(=O)(=O)C(F)(F)F)c(Cl)c1)c1cc(C(F)(F)F)cc(C(F)(F)F)c1 | > 250 µM | 136 µM | > 5 | 3 |
| 2.21 µM | CCS(=O)(=O)Nc1ccc(NC(=O)c2ccc(Cl)c([N+](=O)[O-])c2)cc1Cl | 63.8 µM | 125 µM | 29 | 57 |
| 8.39 µM | CCS(=O)(=O)Nc1ccc(NC(=O)c2ccc(Cl)c([N+](=O)[O-])c2)cc1F | 83.7 µM | 198 µM | 10 | 24 |
| 11 µM | N#Cc1ccc(C(=O)Nc2ccc(NS(=O)(=O)C(F)(F)F)c(Cl)c2)cc1 | > 250 µM | > 250 µM | > 23 | > 23 |
| 20.7 µM | Cc1cc(NC(=O)c2cc(C(F)(F)F)cc(C(F)(F)F)c2)ccc1NS(=O)(=O)C(F)(F)F | 182 µM | 40.7 µM | 9 | 2 |
| 9.39 µM | O=C(Nc1ccc(NS(=O)(=O)C(F)(F)F)c(F)c1)c1cc(C(F)(F)F)cc(C(F)(F)F)c1 | 164 µM | 112 µM | 17 | 12 |
| 19.4 µM | CCS(=O)(=O)Nc1ccc(NC(=O)c2ccc(Cl)c([N+](=O)[O-])c2)cc1C | 144 µM | 141 µM | 7 | 7 |
| 21.7 µM | Cc1cc(NC(=O)c2cccc(C(F)(F)F)c2)ccc1NS(=O)(=O)C(F)(F)F | 131 µM | 8.72 µM | 6 | < 1 |
| 12.5 µM | CCS(=O)(=O)Nc1ccc(NC(=O)c2cc(C(F)(F)F)cc(C(F)(F)F)c2)cc1C | 126 µM | 124 µM | 10 | 10 |
| 38 µM | CCS(=O)(=O)Nc1ccc(NC(=O)c2ccc(C#N)cc2)cc1Cl | > 250 µM | 226 µM | > 7 | 6 |
| 14.1 µM | COc1cc(NC(=O)c2ccc(Cl)c([N+](=O)[O-])c2)ccc1NS(=O)(=O)C(F)(F)F | > 250 µM | > 250 µM | > 18 | > 18 |
| 35.3 µM | CCS(=O)(=O)Nc1ccc(NC(=O)c2cccc(C(F)(F)F)c2)cc1C | 210 µM | 114 µM | 6 | 3 |
| 16.7 µM | Cc1cc(NC(=O)c2cccc(C(F)(F)F)c2)ccc1NS(C)(=O)=O | 194 µM | 110 µM | 12 | 7 |
| 11.6 µM | CCS(=O)(=O)Nc1ccc(NC(=O)c2cc(C(F)(F)F)cc(C(F)(F)F)c2)cc1OC | > 250 µM | > 250 µM | > 22 | > 22 |
| 37.2 µM | Cc1cc(NC(=O)c2ccc(Cl)cc2)ccc1NS(=O)(=O)C(F)(F)F | 200 µM |  | 5 | 1 |
